Columns and labels:
Mus musculus [1] = experiment: Acute toxicity in C57BL/6J mouse assessed as lesions in stomach at 1 to 10 mg/kg, sc after 9 days; type: organism-based; parameters: dose 1-10 mg/kg, route subcutaneous; conditions: in vivo, 216 h
Summary of the method: (§1)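 Male C57BL/6J mice, 8 weeks old, received a single sc dose (1, 3 or 10 mg/kg in 25% DMSO/saline, n = 4 per group) and were sacrificed after 9 days. Two representative animals per group were fixed in 10% formalin. Cecum, duodenum, heart, ileum, kidney, liver, lung, pancreas, spleen and stomach were examined blind by a veterinary pathologist and lesions graded mild, moderate or severe.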

Mus musculus [2] = experiment: Acute toxicity in C57BL/6J mouse assessed as lesions in pancreas at 1 to 10 mg/kg, sc after 9 days; type: organism-based; parameters: dose 1-10 mg/kg, route subcutaneous; conditions: in vivo, 216 h; summary of the method: as §1
Mus musculus [3] = experiment: Acute toxicity in C57BL/6J mouse assessed as lesions in lungs at 1 to 10 mg/kg, sc after 9 days; type: organism-based; parameters: dose 1-10 mg/kg, route subcutaneous; conditions: in vivo, 216 h; summary of the method: as §1
Mus musculus [4] = experiment: Acute toxicity in C57BL/6J mouse assessed as lesions in heart at 1 to 10 mg/kg, sc after 9 days; type: organism-based; parameters: dose 1-10 mg/kg, route subcutaneous; conditions: in vivo, 216 h; summary of the method: as §1
Mus musculus [5] = experiment: Acute toxicity in C57BL/6J mouse assessed as lesions in GI tract at 1 to 10 mg/kg, sc after 9 days; type: organism-based, Gastrointestinal tract; parameters: dose 1-10 mg/kg, route subcutaneous; conditions: in vivo, 216 h; summary of the method: as §1
Mus musculus [6] = experiment: Acute toxicity in C57BL/6J mouse assessed as mild lymphoid apoptosis in white pulp of spleen at 3 to 10 mg/kg, sc after 9 days; type: organism-based; parameters: dose 3-10 mg/kg, route subcutaneous; conditions: in vivo, 216 h; summary of the method: as §1
Mus musculus [7] = experiment: Acute toxicity in C57BL/6J mouse assessed as karyomegaly at 1 mg/kg, sc after 9 days; type: organism-based; parameters: dose 1 mg/kg, route subcutaneous; conditions: in vivo, 216 h; summary of the method: as §1
Mus musculus [8] = experiment: Acute toxicity in C57BL/6J mouse assessed as milder tubular regeneration at 1 mg/kg, sc after 9 days; type: organism-based; parameters: dose 1 mg/kg, route subcutaneous; conditions: in vivo, 216 h; summary of the method: as §1
Mus musculus [9] = experiment: Acute toxicity in C57BL/6J mouse assessed as tubular epithelial necrosis and apoptosis in kidney at 3 to 10 mg/kg, sc after 9 days; type: organism-based; parameters: dose 3-10 mg/kg, route subcutaneous; conditions: in vivo, 216 h; summary of the method: as §1
Mus musculus [10] = experiment: Acute toxicity in C57BL/6J mouse assessed as moderate atypical tubular regeneration in kidney at 3 to 10 mg/kg, sc after 9 days; type: organism-based; parameters: dose 3-10 mg/kg, route subcutaneous; conditions: in vivo, 216 h; summary of the method: as §1
Mus musculus [11] = experiment: Acute toxicity in C57BL/6J mouse assessed as hepatocellular necrosis and apoptosis at 1 mg/kg, sc after 9 days; type: organism-based; parameters: dose 1 mg/kg, route subcutaneous; conditions: in vivo, 216 h; summary of the method: as §1
Mus musculus [12] = experiment: Acute toxicity in C57BL/6J mouse assessed as multifocal bridging hepatocellular necrosis and apoptosis at 3 to 10 mg/kg, sc after 9 days; type: organism-based; parameters: dose 3-10 mg/kg, route subcutaneous; conditions: in vivo, 216 h; summary of the method: as §1
Mus musculus [13] = experiment: Acute toxicity in C57BL/6J mouse assessed as diffuse hepatocellular necrosis and apoptosis at 3 to 10 mg/kg, sc after 9 days; type: organism-based; parameters: dose 3-10 mg/kg, route subcutaneous; conditions: in vivo, 216 h; summary of the method: as §1
Mus musculus [14] = experiment: Acute toxicity in C57BL/6J mouse assessed as acute morbidity at 3 to 10 mg/kg, sc after 9 days; type: organism-based; parameters: dose 3-10 mg/kg, route subcutaneous; conditions: in vivo, 216 h
Summary of the method: (§2)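 Male C57BL/6J mice, 8 weeks old, were acclimated 3 days and then given a single sc injection of 1, 3 or 10 mg/kg in 25% DMSO/saline vehicle (up to 200 μL), n = 4 per group. Weight, behaviour and appearance were monitored daily for 9 days before sacrifice. The humane end point was visible duress or weight loss over 15% of the original.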

Mus musculus [15] = experiment: Acute toxicity in C57BL/6J mouse assessed as hunched posture at 3 to 10 mg/kg, sc after 9 days; type: organism-based; parameters: dose 3-10 mg/kg, route subcutaneous; conditions: in vivo, 216 h; summary of the method: as §2
Mus musculus [16] = experiment: Acute toxicity in C57BL/6J mouse assessed as loss of mobility at 3 to 10 mg/kg, sc after 9 days; type: organism-based; parameters: dose 3-10 mg/kg, route subcutaneous; conditions: in vivo, 216 h; summary of the method: as §2
Mus musculus [17] = experiment: Acute toxicity in C57BL/6J mouse at 1 mg/kg, sc after 9 days; type: organism-based; parameters: dose 1 mg/kg, route subcutaneous; conditions: in vivo, 216 h
Summary of the method: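 Single sc injection in male 8-week-old C57BL/6J mice (1, 3 or 10 mg/kg in 25% DMSO/saline; n = 4 per group), followed for 9 days with daily weighing, then sacrifice. Toxicity was assessed by blinded histopathology of two mice per group and by blinded serum ALT, AST, total bilirubin, BUN and creatinine from retroorbital blood of all mice.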

[18] = Metabolic stability in mouse liver microsomes after 1 hr by LC/MS/MS analysis in presence of NADPH; type: ADME, Microsome; conditions: read-out: Stability
Summary of the method: (§3)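 Compound incubated at 37 °C for 60 min with 1 mg/mL human or mouse liver microsomes in 100 mM KH2PO4, 3 mM MgCl2, pH 7.4, with 2 mM NADPH or without it. Stopped with ice-cold methanol, then precipitate removed. Analyzed by LC/MS/MS as % remaining versus time zero. Duplicates.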

[19] = Metabolic stability in mouse liver microsomes after 1 hr by LC/MS/MS analysis; type: ADME, Microsome; conditions: read-out: Stability; summary of the method: as §3
[20] = Metabolic stability in human liver microsomes after 1 hr by LC/MS/MS analysis in presence of NADPH; type: ADME, Microsome; conditions: read-out: Stability; summary of the method: as §3
[21] = Metabolic stability in human liver microsomes after 1 hr by LC/MS/MS analysis; type: ADME, Microsome; conditions: read-out: Stability; summary of the method: as §3
Mus musculus [22] = experiment: Toxicity in C57BL/6J mouse assessed as hyaline droplet accumulation at 1 mg/kg, sc administered every 3 days for a cycle of 3 injections measured 2 days post last injection; type: organism-based; parameters: dose 1 mg/kg, route subcutaneous; conditions: in vivo, 48 h
Summary of the method: (§4)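 Male C57BL/6J mice, 8 weeks old, given 1 mg/kg sc every 3 days for three injections and sacrificed 2 days after the last one. Two mice per group fixed in 10% formalin. A veterinary pathologist, blinded, examined cecum, duodenum, heart, ileum, kidney, liver, lung, pancreas, spleen and stomach. Lesions graded mild, moderate or severe.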

Mus musculus [23] = experiment: Toxicity in C57BL/6J mouse assessed as hepatocellular necrosis and apoptosis at 1 mg/kg, sc administered every 3 days for a cycle of 3 injections measured 2 days post last injection; type: organism-based; parameters: dose 1 mg/kg, route subcutaneous; conditions: in vivo, 48 h; summary of the method: as §4
Mus musculus [24] = experiment: Toxicity in C57BL/6J mouse assessed as loss of mobility at 1 mg/kg, sc administered every 3 days for a cycle of 2 injections; type: organism-based; parameters: dose 1 mg/kg, route subcutaneous; conditions: in vivo, 72 h
Summary of the method: (§5)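 Male C57BL/6J mice, 3 per group, given 1 mg/kg sc every 3 days. Weight recorded on injection days. Watched for signs of duress. Humane end point was visible duress or weight loss over 15% of starting body weight.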

Mus musculus [25] = experiment: Toxicity in C57BL/6J mouse assessed as hunched posture at 1 mg/kg, sc administered every 3 days for a cycle of 2 injections; type: organism-based; parameters: dose 1 mg/kg, route subcutaneous; conditions: in vivo, 72 h; summary of the method: as §5
Mus musculus [26] = experiment: Toxicity in C57BL/6J mouse assessed as weight loss at 1 mg/kg, sc administered every 3 days for a cycle of 2 injections; type: organism-based; parameters: dose 1 mg/kg, route subcutaneous; conditions: in vivo, 72 h
Summary of the method: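 8-week-old male C57BL/6J mice, acclimated 3 days, groups of three, dosed sc in 25% DMSO/saline vehicle once every 3 days, sacrificed 2 days after the last injection. Body weight recorded on injection days and at end point; humane end point set at visible duress or >15% loss of original body weight.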

For `CC(=O)N[C@@H](CNC(=O)c1cc(NC(=O)c2cc(NC(=O)c3cc(NC(=O)c4nccn4C)cn3C)cn2C)cn1C)CC(=O)Nc1cn(C)c(C(=O)Nc2cc(C(=O)Nc3cc(C(=O)Nc4cc(C(=O)NCCCN(C)CCCNC(=O)c5cccc(C(=O)O)c5)n(C)c4)n(C)c3)n(C)c2)n1`, the Activity (Mus musculus [1]) was “Non-toxic”, the Activity (Mus musculus [2]) was “Non-toxic” and the Activity (Mus musculus [3]) was “Non-toxic”. The Activity (Mus musculus [4]) was “Non-toxic”, the Activity (Mus musculus [5]) was “Non-toxic” and the Activity (Mus musculus [6]) was “Toxic”. For the same compound, the Activity (Mus musculus [7]) was “Toxic”, the Activity (Mus musculus [8]) was “Toxic” and the Activity (Mus musculus [9]) was “Toxic”. The Activity (Mus musculus [10]) was “Toxic”, the Activity (Mus musculus [11]) was “Toxic” and the Activity (Mus musculus [12]) was “Toxic”. For the same compound, the Activity (Mus musculus [13]) was “Toxic”, the Activity (Mus musculus [14]) was “Toxic” and the Activity (Mus musculus [15]) was “Toxic”. The Activity (Mus musculus [16]) was “Toxic”, the Activity (Mus musculus [17]) was “Non-toxic” and the remaining at 1 h [18] was under 5%. For the same compound, the remaining at 1 h [19] was under 5%, the remaining at 1 h [20] was under 5% and the remaining at 1 h [21] was under 5%. For the same compound, the Activity (Mus musculus [22]) was “Toxic”, the Activity (Mus musculus [23]) was “Toxic” and the Activity (Mus musculus [24]) was “Toxic”. For the same compound, the Activity (Mus musculus [25]) was “Toxic” and the Activity (Mus musculus [26]) was “Toxic”.
